Pf Dd2 growth: P. falciparum Dd2 growth inhibition; SYBR Green, 72 h; hits give low values; activity change, % at 10 µM; 94,000 tested, 2.3% active; AID 1159554; in the data active = activity change below about -80%; inconclusive = no clear call, values can overlap the other calls
IDH1 mut inh: blocks human IDH1 R132H reductase activity | O75874 | inhibition, % at 10 µM | 70,000 tested, 0.18% active | diaphorase/resazurin fluorescence, 60 min; in the data active = inhibition above about 34%; inconclusive = no clear call, values can overlap the other calls; inactive = below about 11%
Target sequence (O75874 whole entry R132H): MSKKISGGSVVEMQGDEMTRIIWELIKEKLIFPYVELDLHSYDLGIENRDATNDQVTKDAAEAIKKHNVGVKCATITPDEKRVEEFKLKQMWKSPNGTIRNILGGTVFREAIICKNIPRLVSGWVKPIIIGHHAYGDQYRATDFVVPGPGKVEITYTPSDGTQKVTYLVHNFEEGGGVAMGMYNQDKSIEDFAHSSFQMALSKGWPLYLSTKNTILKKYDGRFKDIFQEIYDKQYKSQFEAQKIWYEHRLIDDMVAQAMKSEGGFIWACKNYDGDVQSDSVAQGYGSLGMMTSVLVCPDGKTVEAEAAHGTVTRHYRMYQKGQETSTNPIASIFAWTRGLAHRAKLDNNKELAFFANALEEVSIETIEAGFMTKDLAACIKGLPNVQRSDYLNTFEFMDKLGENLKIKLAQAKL
GASC1 inh: KDM4C (human) demethylase inhibition | Q9H3R0 | GST-KDM4C 2-372, H3K9me3 peptide, LANCE TR-FRET | inhibition, % at 12.5 µM | 96,000 tested, 0.15% active | AID 720574;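 active = mean replicate inhibition above about 25%, with at least 55% of replicates also reaching it, limit read from the data, passing the limit was not always enough; inconclusive = only one of those two conditions met; inactive = neither condition met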
Target sequence (Q9H3R0 2-372 limits assumed): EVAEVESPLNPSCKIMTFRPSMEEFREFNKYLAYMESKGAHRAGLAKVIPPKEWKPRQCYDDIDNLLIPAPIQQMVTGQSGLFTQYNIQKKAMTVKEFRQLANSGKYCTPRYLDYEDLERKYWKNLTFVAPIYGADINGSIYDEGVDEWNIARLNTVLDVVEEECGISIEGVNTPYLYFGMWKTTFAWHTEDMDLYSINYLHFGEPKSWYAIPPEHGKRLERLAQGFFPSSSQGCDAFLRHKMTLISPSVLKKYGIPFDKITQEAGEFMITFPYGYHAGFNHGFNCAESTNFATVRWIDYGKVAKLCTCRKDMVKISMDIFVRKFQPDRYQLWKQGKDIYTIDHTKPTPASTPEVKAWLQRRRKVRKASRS
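Material: GST-tagged GASC-1 (JMJD2C) catalytic fragment, aa 2-372. Input: enzyme final amount 10 nM. Medium: HEPES buffer, pH 7.5, plus ascorbate. Reagent: H3K9me3 peptide substrate, Fe(II), 2-oxoglutarate. Doses: single dose. Times: reaction 30 min RT, detection step 1 h RT. Measured by: LANCE TR-FRET. Evaluation: Fall in 671/618 emission ratio as inhibition.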
T cruzi growth-1: T. cruzi proliferation inhibition. T. cruzi beta-gal in NIH3T3, GalScreen luminescence, 90 h. inhibition, % at 8.34 µM. 77,000 tested, 5.9% active;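 active = mean inhibition above about 93%, with at least 55% of replicates each passing it, limit read from the data, passing the limit was not always enough; inconclusive = only one of those two conditions holds; inactive = neither condition holds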
T cruzi growth-2: Trypanosoma cruzi proliferation inhibition; shares compounds with T cruzi growth-1; T. cruzi beta-gal in NIH3T3, GalScreen luminescence, 90 h; inhibition, % at 8.35 µM; 5,600 tested, 72% active; AID 651739;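 active = mean replicate inhibition above about 95% and at least 55% of replicates individually reaching it, limit read from the data; inconclusive = only one of the two criteria is met; inactive = neither criterion is met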
T cruzi growth-3: Trypanosoma cruzi proliferation inhibition; shares compounds with T cruzi growth-1; T. cruzi beta-gal in NIH3T3, GalScreen luminescence, 90 h; inhibition, % at 2.09 µM; 5,600 tested, 21% active;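 active = mean inhibition above about 95%, with at least 55% of replicates also reaching it, limit read from the data; inconclusive = meets just one of the two conditions; inactive = meets neither condition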
3T3 cytotox: kills mouse NIH/3T3 fibroblasts | cytotoxicity (signal decrease), % at 8.35 µM | NIH/3T3 viability, CellTiter-Glo ATP luminescence, 90 h | 5,600 tested, 14% active | AID 651742 | shares compounds with T cruzi growth-1;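 active = mean signal decrease across replicates above about 35% based on untreated-well scatter, with enough replicates individually passing, limit read from the data; inconclusive = no rule stated though some were filed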
3T3 cytotox 2: kills mouse NIH/3T3 fibroblasts; shares compounds with T cruzi growth-1; NIH/3T3 viability, CellTiter-Glo ATP luminescence, 90 h; inhibition, % at 24.9 µM; 5,600 tested, 56% active;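 active = mean loss of cell viability signal at or above a set limit, and enough replicates individually reaching it; inconclusive = meets only the mean limit or only the replicate share; inactive = meets neither condition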
Each line names hits and unclear results; the compound was inactive in the other large screens (follow-up assays come after a bar, where shown); ! = not confirmed by another sample. Sampled rows, rich in hits. Any-hit rate of the full collection: about 5.9%.

O=C(c1ccc(F)cc1)N1CCCCN2[C@H](CO)[C@@H](c3ccc(-c4ccc(F)cc4)cc3)[C@@H]2C1	T cruzi growth-1 100 (no result: IDH1 mut inh, GASC1 inh) | T cruzi growth-2 99 | T cruzi growth-3 103 | 3T3 cytotox inactive | 3T3 cytotox 2 104
Cc1noc(C)c1NC(=O)N1C[C@@H](O)COC[C@@H]2O[C@@H](CC(=O)NCC3CC3)CC[C@H]21	none (no result: Pf Dd2 growth, IDH1 mut inh)
CC(C)CC#Cc1cnc2c(c1)C(=O)N([C@H](C)CO)C[C@H](C)[C@@H](CN(C)Cc1ccccc1F)O2	T cruzi growth-1 103 | T cruzi growth-2 111 | T cruzi growth-3 inactive | 3T3 cytotox inactive | 3T3 cytotox 2 103
COc1ccc(S(=O)(=O)Nc2ccc3c(c2)C(=O)N([C@@H](C)CO)C[C@H](C)[C@H](CN(C)C(=O)NC(C)C)OCCCC[C@@H](C)O3)cc1	none (no result: Pf Dd2 growth, IDH1 mut inh)
C[C@@H]1CN([C@H](C)CO)C(=O)Cc2cc(NC(=O)Nc3ccc(F)cc3)ccc2O[C@@H]1CN(C)CC1CCCCC1	none
C[C@H]1CCCCO[C@H](CN(C)C(=O)C2CCCCC2)[C@@H](C)CN([C@@H](C)CO)C(=O)c2cc(NC(=O)Nc3ccc(C(F)(F)F)cc3)ccc2O1	Pf Dd2 growth inconclusive, T cruzi growth-1 121 | T cruzi growth-2 96 | T cruzi growth-3 111 | 3T3 cytotox inactive | 3T3 cytotox 2 31
Cc1noc(C)c1S(=O)(=O)N(C)C[C@H]1OCCCC[C@@H](C)Oc2ccc(NC(=O)Nc3ccc4c(c3)OCO4)cc2C(=O)N([C@@H](C)CO)C[C@H]1C	T cruzi growth-1 108 | T cruzi growth-2 105 | T cruzi growth-3 inactive | 3T3 cytotox inactive | 3T3 cytotox 2 inactive
Cc1ccc(S(=O)(=O)N(C)Cc2nc(-c3ccc([N+](=O)[O-])cc3)no2)cc1	none (no result: Pf Dd2 growth, GASC1 inh, T cruzi growth-1)
O=C(Nc1ccc(Cl)cc1)N1C[C@@H]2[C@H](c3ccccc31)[C@H](CO)N2C(=O)C1CC1	none (no result: IDH1 mut inh)
COc1ccc(NC(=O)N(C)C[C@@H]2Oc3cc(-c4ccc(C)cc4)ccc3S(=O)(=O)N([C@H](C)CO)C[C@@H]2C)cc1	Pf Dd2 growth -90.5, T cruzi growth-1 122.6 | T cruzi growth-2 104.8 | T cruzi growth-3 inactive | 3T3 cytotox 47.4 | 3T3 cytotox 2 inactive
N#C[C@H]1[C@@H](c2ccc(C#Cc3ccccc3F)cc2)[C@H](CO)N1C(=O)C1CCC1	none (no result: IDH1 mut inh)
Cc1noc(C)c1NC(=O)N(C)C[C@H]1Oc2ccc(NS(=O)(=O)c3cccs3)cc2C(=O)N([C@H](C)CO)C[C@@H]1C	none
COc1ccc(NC(=O)Nc2ccc3c(c2)C(=O)N([C@H](C)CO)C[C@H](C)[C@@H](CN(C)Cc2ccc(Cl)c(Cl)c2)OCCCC[C@H](C)O3)cc1	T cruzi growth-1 123 (no result: IDH1 mut inh) | T cruzi growth-2 inconclusive | T cruzi growth-3 116 | 3T3 cytotox inactive | 3T3 cytotox 2 inactive
O=C(C1CCCC1)N1CC(=O)N2[C@H](CO)[C@@H](c3ccc(C#CC4CCCC4)cc3)[C@@H]2C1	none (no result: IDH1 mut inh, T cruzi growth-1)
O=S(=O)(c1cccs1)N1CCCCN2[C@H](CO)[C@H](c3ccc(Br)cc3)[C@@H]2C1	T cruzi growth-1 114.4 (no result: IDH1 mut inh) | T cruzi growth-2 100.2 | T cruzi growth-3 inactive | 3T3 cytotox inactive | 3T3 cytotox 2 30.3
C[C@H](CO)N1C[C@H](C)[C@@H](CN(C)C(=O)C2CCCCC2)OCCCC[C@H](C)Oc2ccc(NS(=O)(=O)c3ccc(Cl)cc3)cc2C1=O	none (no result: IDH1 mut inh)
COc1ccc(NC(=O)Nc2ccc3c(c2)[C@H]2C[C@H](CC(=O)NCc4ccc5c(c4)OCO5)O[C@@H](CO)[C@H]2O3)cc1	none
O=C(Nc1ccc(F)cc1)N1CCCCN2[C@H](CO)[C@@H](c3ccc(-c4ccccc4F)cc3)[C@H]2C1	T cruzi growth-1 103.7 (no result: IDH1 mut inh, GASC1 inh) | T cruzi growth-2 97.1 | T cruzi growth-3 inconclusive | 3T3 cytotox 57.5 | 3T3 cytotox 2 105.2
CCCNC(=O)C[C@H]1C[C@@H]2c3cc(NC(=O)Nc4ccc(OC)cc4)ccc3O[C@@H]2[C@H](CO)O1	none
CC(C)CC#Cc1cnc2c(c1)C(=O)N([C@@H](C)CO)C[C@@H](C)[C@H](CN(C)Cc1cccc(F)c1)O2	T cruzi growth-1 103.3 | T cruzi growth-2 104.3 | T cruzi growth-3 inactive | 3T3 cytotox inactive | 3T3 cytotox 2 107.5
O=C(C[C@@H]1CC[C@H]2[C@@H](COC[C@H](O)CN2Cc2ccc(Oc3ccccc3)cc2)O1)Nc1nccs1	T cruzi growth-1 193 (no result: IDH1 mut inh) | T cruzi growth-2 104 | T cruzi growth-3 inactive | 3T3 cytotox inactive | 3T3 cytotox 2 inconclusive
CCCNC(=O)N(C)C[C@@H]1Oc2cc(C#Cc3ccccn3)ccc2S(=O)(=O)N([C@H](C)CO)C[C@@H]1C	none
CCNC(=O)[C@H]1[C@H](CO)[C@H]2Cn3c(cccc3=O)[C@H]2N1C(=O)CC1CC1	none (no result: IDH1 mut inh)
COc1ccc(-c2ccc3c(c2)[C@H]2[C@H](CCN2C(=O)Cc2ccncc2)[C@H](CO)N3)cc1	none (no result: IDH1 mut inh)
COc1ccc(NC(=O)N(C)C[C@@H]2OCc3ccccc3-c3c(n(C)c4ccccc34)C(=O)N([C@H](C)CO)C[C@@H]2C)c(OC)c1	none (no result: IDH1 mut inh)
COc1ccc(NC(=O)N(C)C[C@H]2Oc3cc(-c4ccc(C)cc4)ccc3S(=O)(=O)N([C@@H](C)CO)C[C@H]2C)cc1	T cruzi growth-1 105.6 | T cruzi growth-2 107.8 | T cruzi growth-3 inactive | 3T3 cytotox inactive | 3T3 cytotox 2 inactive
C[C@@H]1CN([C@H](C)CO)C(=O)c2c(c3ccccc3n2C)-c2ccccc2CO[C@H]1CN(C)C(=O)Cc1ccccc1	none (no result: IDH1 mut inh, GASC1 inh, T cruzi growth-1)
CN1C(=O)c2cc(NC(=O)Cc3cccs3)ccc2OC[C@@H]2O[C@@H](CC(=O)NCC3CC3)CC[C@@H]21	none (no result: IDH1 mut inh)
C[C@@H]1CCCCO[C@@H](CN(C)C(=O)CCCN(C)C)[C@@H](C)CN([C@H](C)CO)C(=O)c2cc(N(C)C)ccc2O1	T cruzi growth-1 108.1! | T cruzi growth-2 inactive | T cruzi growth-3 inactive | 3T3 cytotox inactive | 3T3 cytotox 2 inactive
C[C@H](CO)N1C[C@H](C)[C@H](CN(C)CC2CCOCC2)Oc2ncc(-c3ccc(F)cc3)cc2C1=O	none
N#Cc1ccc(-c2ccc3c(c2)[C@@H]2[C@@H](CCN2S(=O)(=O)c2ccccc2F)[C@@H](CO)N3)cc1	none (no result: IDH1 mut inh)
COc1ccc(NC(=O)Nc2ccc3c(c2)C(=O)N([C@@H](C)CO)C[C@H](C)[C@H](CN(C)Cc2ccc(Cl)c(Cl)c2)OCCCC[C@@H](C)O3)cc1	T cruzi growth-1 125 | T cruzi growth-2 101 | T cruzi growth-3 115 | 3T3 cytotox inactive | 3T3 cytotox 2 inactive
N#C[C@@H]1[C@@H](c2ccc(C#Cc3cccc(F)c3)cc2)[C@@H](CO)N1C(=O)C1CCCC1	T cruzi growth-1 100.4 (no result: IDH1 mut inh) | T cruzi growth-2 107.4 | T cruzi growth-3 inactive | 3T3 cytotox inactive | 3T3 cytotox 2 63.6

Assay outcomes as filed in PubChem BioAssay.
